# Published values from different studies.
# Compare with care: the assays were run in different laboratories.
# Organism: Severe acute respiratory syndrome coronavirus 2
Compound,read-out,mode,method,cell line,tested at,time,inhibition
COc1c2ccoc2c(OCC=C(C)C)c2oc(=O)ccc12,viral replication,inhibitor,,Calu-3,50 µM,,96%
CC1CCC2c3c(c4ccccc4n3Cc3ccccc3)CCN2C1 (centres unmarked),viral replication,inhibitor,,Vero C1008,1 µM,,54.3%
CC(=O)c1cccc(NC(=O)c2cc3c(=O)n4ccccc4nc3n2C)c1,viral replication,,,Vero,10 µM,,96.4%
O=C(Nc1ccc(C(F)(F)F)cc1)c1cc(Cl)c(F)cc1O,viral replication,inhibitor,,Vero C1008,1 µM,,90%
Oc1c(Br)cc(Cl)c2cccnc12,viral replication,inhibitor,,Vero C1008,30 µM,,~103%
CC(C)=CCC[C@](C)(O)[C@H]1CC[C@]2(C)[C@@H]1CC[C@@H]1[C@@]3(C)CCC(=O)C(C)(C)[C@@H]3CC[C@]12C,viral replication,inhibitor,,Calu-3,50 µM,,99.5%
Cn1c(C(=O)Nc2ccc(Cl)cc2)cc2c(=O)n3ccccc3nc21,viral replication,,,Vero,1 µM,,74.7%
CC1(C)CCC(C)(C)c2cc(C#Cc3ccc(C(=O)O)cc3)ccc21,viral replication,inhibitor,,Vero C1008,1 µM,,56.1%
CC1=C(C/C=C(\C)CC/C=C(\C)Cc2ccc3ccccc3c2)C(=O)c2ccccc2C1=O,viral replication,inhibitor,,VeroE6/TMPRSS2,100 µM,72 h,39%
CCCc1c(C(C)C)cc(C(C)C)c(C(C)O)c1-c1ccc(F)cc1 (centres unmarked),viral replication,inhibitor,,Vero C1008,1 µM,,52.8%
[H]/N=C(/N)SCCCn1cc(C2=C(c3cn(C)c4ccccc34)C(=O)NC2=O)c2ccccc21,viral replication,,,Vero C1008,50 µM,,15%
Cn1c(C(=O)Nc2ccc3c(c2)OCCO3)cc2c(=O)n3ccccc3nc21,viral replication,,,Vero,10 nM,,8%
COc1ccc(C[C@@H]2c3cc(Oc4cc(C[C@@H]5c6cc(O)c(OC)cc6CCN5C)ccc4O)c(OC)cc3CCN2C)cc1,cytopathic effect,inhibitor,,Vero C1008,25 µM,,0%
O=C(CCCN1CCC(O)(c2ccc(Cl)cc2)CC1)c1ccc(F)cc1,viral replication,,,Vero C1008,50 µM,,3%
O=C(/C=C/c1ccc(O)c(O)c1/C=C/c1ccc(O)c(O)c1)O[C@H](Cc1ccc(O)c(O)c1)C(=O)O,cytopathic effect,,,Vero C1008,6.25 µM,,0%
O=C(Nc1ccccc1F)c1cc2c(=O)n3ccccc3nc2n1Cc1ccccc1,viral replication,,,Vero,10 µM,,96.6%
CC1=C(C/C=C(\C)CC/C=C(\C)Cc2cccc3ccccc23)C(=O)c2ccccc2C1=O,viral replication,inhibitor,,VeroE6/TMPRSS2,100 µM,72 h,48%
O=C(O)c1cnc2n1CCc1ccccc1C2=C1CCN(CCc2ccc(OCc3ccc4ccccc4n3)cc2)CC1,viral replication,inhibitor,,Vero C1008,1 µM,,50.3%
CC1=C(C/C=C(\C)CC/C=C(\C)Cc2cccc(C(C)C)c2)C(=O)c2ccccc2C1=O,viral replication,inhibitor,,VeroE6/TMPRSS2,100 µM,72 h,48%
Cc1cccn2c(=O)c3cc(C(=O)Nc4ccc(N(C)C)cc4)n(C)c3nc12,viral replication,,,Vero,10 µM,,94.2%
CCN(CC)CCCC(C)Nc1ccnc2cc(Cl)ccc12 (centres unmarked),viral replication,inhibitor,,Vero C1008,1 µM,,48.7%
NC[C@@H]1O[C@H](O[C@H]2[C@@H](O)[C@H](O[C@@H]3[C@@H](O)[C@H](N)C[C@H](N)[C@H]3O[C@H]3O[C@H](CO)[C@@H](O)[C@H](O)[C@H]3N)O[C@@H]2CO)[C@H](N)[C@@H](O)[C@@H]1O,viral replication,,,Vero C1008,50 µM,,2%
O=C(O[C@@H]1Cc2c(O)cc(O)cc2O[C@@H]1c1cc(O)c(O)c(O)c1)c1cc(O)c(O)c(O)c1,cytopathic effect,,,Vero C1008,25 µM,,25%
NCC[C@H](O)C(=O)N[C@@H]1C[C@H](N)[C@@H](O[C@H]2O[C@H](CN)[C@@H](O)[C@H](O)[C@H]2O)[C@H](O)[C@H]1O[C@H]1O[C@H](CO)[C@@H](O)[C@H](N)[C@H]1O,viral replication,,,Vero C1008,50 µM,,3%
CN=c1nc(-c2ccc(OC)c(OC)c2)n(-c2ccc(F)cc2)s1,viral replication,inhibitor,qPCR,Vero C1008,50 µM,24 h,21.5%
CC(C)=CCc1c(O)ccc(C(=O)/C=C/c2ccc(O)cc2)c1O,cytopathic effect,inhibitor,,Vero C1008,50 µM,,0%
C=C1C[C@H]2[C@@](C)(C(=O)C(O)=C3C(C)(C)C(=O)CC[C@@]32C)[C@@H]2C(=O)O[C@@](C)(C(=O)OC)C(=O)[C@@]12C,viral replication,inhibitor,,Calu-3,50 µM,,82.1%
C/C=C(/C)C(=O)O[C@H]1C(C)=C[C@]23C(=O)[C@@H](C=C(CO)[C@@H](O)[C@]12O)[C@H]1[C@@H](C[C@H]3C)C1(C)C,viral replication,inhibitor,,Vero C1008,1 µM,,47.4%
Cc1ccc(NC(=O)c2cc3c(=O)n4cccc(C)c4nc3n2C)cc1Cl,viral replication,,,Vero,0.1 µM,,67.4%
CCCc1nc2ccc(N(CCC)C(=O)c3ccccc3)cc2c(=O)n1Cc1ccc(-c2ccccc2-c2nnn[nH]2)cc1,viral replication,inhibitor,,Vero C1008,1 µM,,54.3%
C=C[C@@](C)(/C=C/c1ccc(O)cc1)CCC=C(C)C,cytopathic effect,,,Vero C1008,100 µM,,0%
Cc1cc(NC(=O)c2cc3c(=O)n4cccc(C)c4nc3n2C)ccc1Br,viral replication,,,Vero,10 nM,,8.19%
CC(C)CC(NC(=O)OCc1ccccc1)C(=O)NC(C(=O)NCC(=O)C=[N+]=[N-])C(C)C (centres unmarked),viral replication,inhibitor,,Vero C1008,1 µM,,95.8%
CC1(C)CCC[C@]2(C)O[C@H]3CC[C@@]4(C)[C@@H](CC[C@]5(C)[C@@H]4CC[C@]4(C)c6c(C(O)C(=O)O)ccc(O)c6C[C@@H]54)[C@]3(C)CC[C@@H]12 (some centres unmarked),viral replication,inhibitor,,Calu-3,50 µM,,0%
CCC(CC)COC(=O)[C@H](C)N[P@](=O)(OC[C@H]1O[C@@](C#N)(c2ccc3c(N)ncnn23)[C@H](O)[C@@H]1O)Oc1ccccc1,viral replication,,,Vero,1 nM,,14.8%
